# The list is not random: actives were taken first. Their share in the collection is about 4.5%.
# OX1R antag-1 = antagonists of human orexin 1 receptor (OX1R); Orexin/Hypocretin receptor type 1 (Homo sapiens), O43613; OX1R-expressing cells, FRET antagonist read-out; inhibition, % at 6.6 µM; 330,000 compounds, 1.8% hits; AID 485270, 2010; in the data active means inhibition mostly above about 38%, no sharp cut-off; inactive means mostly below about 40%;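 further: 0% = agonist challenge alone and 100% = reference antagonist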
# OX1R antag-2 = OX1R (HCRTR1) antagonists, primary screen, fluorescence, CHO/OX1R cells, Fluo-8 calcium, orexin A; Orexin/Hypocretin receptor type 1 (Homo sapiens), O43613; Fluo-8 calcium fluorescence; inhibition, % at 5 µM; 330,000 compounds, 0.43% hits; AID 434989, 2010;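 active means inhibition above its plate's threshold, mean inhibition of all tested compounds on the plate plus 3 SD, cut at about 37% in these data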;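 further: 0% = orexin A challenge wells and 100% = SB-334867-A antagonist wells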
# GPR7 antag = GPR7 receptor antagonists, primary screen, cell-based, fluorescence, single concentration | Neuropeptides B/W receptor type 1 (Homo sapiens), P48145 | inhibition, % at 4.4 µM | GPR7-expressing cells, fluorescence antagonist assay | AID 1861, 2009 | 290,000 compounds, 1.1% hits; in the data active means inhibition above about 16%, passing the limit was not always enough;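 further: cells stimulated with the agonist NPW; 0% = agonist with vehicle and 100% = vehicle without agonist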
# Target sequence (P48145 whole entry, looked up): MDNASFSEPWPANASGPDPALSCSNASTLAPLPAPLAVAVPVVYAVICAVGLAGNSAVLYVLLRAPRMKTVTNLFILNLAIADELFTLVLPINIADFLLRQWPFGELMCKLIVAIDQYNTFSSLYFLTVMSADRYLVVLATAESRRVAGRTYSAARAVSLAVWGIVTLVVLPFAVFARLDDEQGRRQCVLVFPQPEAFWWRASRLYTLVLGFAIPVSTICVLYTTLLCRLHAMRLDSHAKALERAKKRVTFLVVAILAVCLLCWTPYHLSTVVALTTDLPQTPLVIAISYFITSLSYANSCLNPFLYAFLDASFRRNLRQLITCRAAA
# TAAR1 agonist = human TAAR1 agonists, primary screen, Fluo-8 calcium fluorescence, CHO RD-HGA16 cells; Trace amine-associated receptor 1 (Homo sapiens), Q96RJ0; vehicle wells 0%, saturating PEA agonist 100%; activation, % at 3 µM; 360,000 compounds, 0.99% hits;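 active means activation above the mean activation of all test compounds in the run plus 3 SD, cut at about 38% in these data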
#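 test system = CHO RD-HGA16 cells carrying human TAAR1 plus Gα16 | schedule = 17-24 h seeding, 75 min 37 °C dye, 30 min RT | compound dosing = 3 µM single concentration | control set = DMSO and PEA EC100 | replicates = n 1 | signal = Fluo-8 fluorescence, 5 s baseline then 140 s kinetic read | measure = percent activation vs PEA EC100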
# TAAR1 antagonist = human TAAR1 antagonists, primary screen, Fluo-8 calcium fluorescence, CHO RD-HGA16 cells. Trace amine-associated receptor 1 (Homo sapiens), Q96RJ0. antagonist. AID 624466, 2012. 360,000 compounds, 1.5% hits. inhibition, % at 3 µM;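 active means inhibition above a per-plate cutoff, the mean inhibition of test compounds on that plate plus 3 SD, cut at about 49% in these data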;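 further: 0% = DMSO plus EC80 beta-PEA response and 100% = DMSO alone without agonist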
#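 Test system: hTAAR1-expressing CHO RD-HGA16 cells, Gα16-coupled; Probe or stimulus: EC80 β-phenethylamine stimulus; Compound dosing: single nominal final test compound concentration of 3 µM; Timing: 140 s kinetic read after compound, 140 s after agonist; Signal: Fluo-8 calcium-sensitive fluorescence; Measure: % inhibition of agonist calcium response; Controls: DMSO and EC80 PEA controls.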
# CHO parental Ca = ATP-evoked calcium signal inhibitors, parental CHO, primary screen, counter-screen for OX1R antagonist project, cell-based, fluorescence, Fluo-8 calcium dye; inhibition, % at 5.6 µM; parental CHO-K1, ATP-induced calcium, Fluo-8 fluorescence; 330,000 compounds, 0.63% hits;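 active means inhibition above that plate's mean sample inhibition plus 3 SD, cut at about 26% in these data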;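 further: 0% = ATP-challenged DMSO wells and 100% = DMSO wells without ATP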
#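 Test system: untransfected parental CHO cell line. Compound: one dose, 5.6 µM nominal. Detection: intracellular calcium via Fluo-8 no-wash fluorescent dye. Measure: % inhibition. Benchmarks: ATP-challenged DMSO wells low, unchallenged DMSO wells high.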
# nonsel antag count = nonselective antagonists in TAAR1 counter-screen cells, counter-screen for hTAAR1 antagonist project, cell-based, fluorescence, calcium; shares compounds with TAAR1 antagonist; counterscreen cell line, antagonist mode; inhibition, % at 3 µM; 2,400 compounds, 77% hits; AID 651780, 2012; in the data active means inhibition above about 22%;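 further: CHO-Ga16 host cells stimulated with ATP at an EC80 level; 0% = agonist EC80 plus vehicle and 100% = vehicle without agonist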
# TAAR1 antag conf = human TAAR1 antagonists, retest of hits, confirmation, cell-based, fluorescence | shares compounds with TAAR1 antagonist | TAAR1-expressing cells, fluorescence antagonist read-out | inhibition, % at 3 µM | 2,400 compounds, 40% hits; in the data active means inhibition above about 49%;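 further: CHO-Ga16 host cells challenged with agonist PEA near its EC80; 0% = agonist at EC80 plus vehicle and 100% = vehicle with no agonist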
# Ga16 nonsel ag = calcium activation in Ga16-expressing cells, counter-screen for TAAR1 antagonist project, cell-based, fluorescence; agonist counterscreen; activation, % at 3 µM; 2,400 compounds, 18% hits; shares compounds with TAAR1 antagonist; in the data active means activation above about 12%;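 further: 0% = vehicle wells and 100% = saturating stimulus response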
# TAAR1 ag counter = TAAR1 activation by candidate antagonists – cell-based, fluorescence, counter-screen for TAAR1 antagonist project; activation, % at 3 µM; shares compounds with TAAR1 antagonist; 2,400 compounds, 2% hits; hTAAR1 cell line, agonist mode; in the data active means activation above about 37%;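 further: CHO cells stably expressing TAAR1 with calcium dye readout; 0% = DMSO vehicle and 100% = full agonist response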
# The depositor's hits bear a star; / = not tested or not shown.
SMILES,OX1R antag-1,OX1R antag-2,GPR7 antag,TAAR1 agonist,TAAR1 antagonist,CHO parental Ca,nonsel antag count,TAAR1 antag conf,Ga16 nonsel ag,TAAR1 ag counter
COc1ccc(N2CCN(C(=O)c3cc4c(s3)-c3ccccc3S(=O)(=O)C4)CC2)cc1,8.1,-19.6,-9.7,12.8,52.3*,-19.4,30.1*,42.1,6.7,9.1
O=C(NCc1ccc2c(c1)OCO2)C(=O)NCC1OCCN1S(=O)(=O)c1ccc(Cl)cc1 (stereo not drawn),7.8,-29.9,2.8,1.9,-18.3,-13.8,/,/,/,/
COc1ccc(-c2nc(CS(=O)CC(=O)NCCc3ccc(OC)c(OC)c3)c(C)o2)cc1 (stereo not drawn),9.4,-22.1,-10.8,-0.9,3.1,-1.6,/,/,/,/
O=C(COc1ccccc1)Nc1cccc(-c2nc3cc4ccccc4cc3[nH]2)c1,32.4,-11.2,-2.2,14.7,69.0*,-21.1,37.6*,58.8*,8.4,3.6
ONC(=Nc1ccccc1)c1ccc(Cl)cc1,2.9,-10.3,0.7,3.5,5.8,-10.9,/,/,/,/
CN(C)S(=O)(=O)c1cccc(COC(=O)c2ccc3c(c2)OCO3)c1,21.6,-8.8,8.9,2.4,21.5,-6.7,/,/,/,/
Cc1ccc(S(=O)(=O)NC2CCCc3ccccc32)cc1C (stereo not drawn),21.9,-8.9,-10.2,11.6,50.4*,7.2,11.3,39.0,4.7,10.3
O=C(CSc1ccc2ccccc2c1)NCCc1ccc(O)c(O)c1,20.7,-3.1,13.2,4.4,6.3,-11.9,/,/,/,/
Cc1ccc(S(=O)(=O)N2CCCc3nc(-c4ccccc4)ccc32)cc1,/,/,/,-0.9,-16.5,/,/,/,/,/
COc1ccc(CN(Cc2cc3ccc(C)cc3[nH]c2=O)Cc2nnnn2C2CCCC2)cc1,-2.2,-17.1,/,10.7,55.8*,-35.5,21.2,28.4,5.2,9.0
O=C(c1oc2ccccc2c1CSCc1ccccc1)N1CCN(c2ncccn2)CC1,13.3,-7.3,9.6,11.0,64.9*,-8.5,29.8*,40.9,4.6,4.3
COc1ccccc1Nc1ncc(C(=O)N2CCN(Cc3ccc(OC)c(OC)c3OC)CC2)c2ccccc12,11.5,-36.7,-2.0,9.2,70.7*,-8.8,26.7*,45.0,4.7,4.3
COC(=O)CC#C[C@H](C)[C@@H](NS(C)(=O)=O)C1CCCCC1,/,/,/,0.1,-3.4,/,/,/,/,/
COc1ccc(CCNC(=O)c2oc3ccccc3c2C)cc1,15.7,-29.3,/,4.0,8.6,-25.9,/,/,/,/
CCOc1ccc(S(=O)(=O)N(CC(=O)NCc2cccnc2)c2ccc(F)cc2)cc1,4.8,-36.5,-13.2,19.8,64.9*,-15.8,28.7*,49.3*,12.8*,15.9
N/C(Cc1cccc2ccccc12)=N\OC(=O)c1cccs1,11.1,-9.1,-1.9,/,/,-7.7,/,/,/,/
O=C(NC1CC1)C1=C[C@H](c2csc3ccccc23)C[C@H](OCc2ccc(CO)cc2)O1,12.1,-23.9,/,34.3,57.6*,-17.1,26.5*,43.6,16.1*,23.4
